In paper PMC12415985 (Journal of medicinal chemistry, 2025):
Read-outs that look alike come from different tables or passages of the source.

Assays:
Pharmacokinetics in mice = format: in vivo, CD-1 mice; details: 10 mg/kg PO
Summary of the method: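 Fasted male CD-1 mice (3 per group) received a single oral 10 mg/kg dose as a suspension. Blood and brain were sampled at 1, 3 and 8 h. Plasma was obtained by centrifugation and stored below −20 °C. Plasma and brain concentrations were measured by LC−MS/MS. Parameters came from noncompartmental analysis, and brain/plasma ratio is given at the indicated time.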

hERG = hERG (Homo sapiens, UniProt Q12809); assay: hERG inhibition in CHO cell; format: cell-based; details: read-out: hERG inhibition CHO cell IC50
TgRH-PheRS[L497I]-FLuc = assay: Growth inhibition of PheRS L497I resistant line vs parental line; format: cell-based, Toxoplasma gondii; details: EC50 fold resistance, TgL497I vs parental TgRHΔhxgprtΔku80
Summary of the method: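 Firefly-luciferase tachyzoites were used: the PheRS[L497I] line, made in the parental TgRHΔΔ-FLuc (type I) strain, and the parental line itself. Each well of confluent HFF got 5×10^3 fresh tachyzoites and a 3-fold compound series, at 0.1% DMSO final. After 72 h at 37°C, cells were lysed and luciferase read. […] FR = resistant EC50 / parental EC50.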

HepG2 cells = assay: Host cell cytotoxicity, HepG2; format: cell-based, human
Plasma protein binding [1] = format: in vitro ADME; details: CD-1 mouse plasma
TgME49-EW intact cysts = assay: Intact tissue cyst treatment and plaque outgrowth assay; format: cell-based, Toxoplasma gondii
Summary of the method: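 Percoll-purified brain tissue cysts (10 per compound) were exposed to 3xEC90 in tubes at 37°C for 4 or 24 h, then washed 3× with PBS. Bradyzoites were freed by acid-pepsin, neutralized, and split into parallel 6-well plates with compound (constant) or without (washout). Plates ran 12−14 days at 37°C, 5% CO2. Plaques were ethanol-fixed, crystal-violet stained, counted by microscopy and normalized to the DMSO control.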

Brain homogenate binding = format: in vitro ADME; details: CD-1 mouse brain homogenate
TgME49-Fluc [2] = assay: Luciferase-based tachyzoite growth inhibition assay; format: cell-based, Toxoplasma gondii; details: for EC50: read-out: TgM49 EC50
[3] = Microsomal stability, mouse liver microsomes; format: in vitro ADME
Plasma protein binding [4] = format: in vitro ADME
MDCK-MDR1 = format: in vitro ADME
THP-1 cells = assay: Host cell cytotoxicity, THP-1; format: cell-based, human
Summary of the method: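 THP-1 cells were seeded at 10×10^3/well and differentiated with 10 ng/mL PMA for 24 h before compound addition. Compounds were given as a 10-dose 3-fold series from a 120 μM 2x working solution for 72 h at 37°C, 5% CO2. Viability was read by CellTiter-Glo luminescence.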

TgME49-FLuc tachyzoites [5] = details: for Survivors / Culture positive / Plaque positive: n=8
[6] = system: Tg68pBAG1:nLuc,DHFR bradyzoites; assay: In vitro differentiated bradyzoite growth inhibition; format: cell-based, Toxoplasma gondii; details: for EC50: Toxoplasma gondii
TgME49-FLuc tachyzoites [7] = format: in vivo, Toxoplasma gondii; details: Ifngr1-/- mice, 0.25 mg/ml in drinking water, n=11
TgME49-Fluc [8] = assay: Time dependent tachyzoite inhibition, 4 h washout vs 72 h continuous; format: cell-based, Toxoplasma gondii; details: vs continuous 72 h
TgME49-EW bradyzoites = assay: Ex vivo purified; format: cell-based, Toxoplasma gondii; details: 3X EC90, 4 h washout vs continual treatment
[9] = formulation A, na = not detected
[10] = Experiment 1, 0.25 mg/ml in drinking water
[11] = Toxoplasma gondii, read-out: TgME49 EC90

hERG, sequence (Q12809 whole entry): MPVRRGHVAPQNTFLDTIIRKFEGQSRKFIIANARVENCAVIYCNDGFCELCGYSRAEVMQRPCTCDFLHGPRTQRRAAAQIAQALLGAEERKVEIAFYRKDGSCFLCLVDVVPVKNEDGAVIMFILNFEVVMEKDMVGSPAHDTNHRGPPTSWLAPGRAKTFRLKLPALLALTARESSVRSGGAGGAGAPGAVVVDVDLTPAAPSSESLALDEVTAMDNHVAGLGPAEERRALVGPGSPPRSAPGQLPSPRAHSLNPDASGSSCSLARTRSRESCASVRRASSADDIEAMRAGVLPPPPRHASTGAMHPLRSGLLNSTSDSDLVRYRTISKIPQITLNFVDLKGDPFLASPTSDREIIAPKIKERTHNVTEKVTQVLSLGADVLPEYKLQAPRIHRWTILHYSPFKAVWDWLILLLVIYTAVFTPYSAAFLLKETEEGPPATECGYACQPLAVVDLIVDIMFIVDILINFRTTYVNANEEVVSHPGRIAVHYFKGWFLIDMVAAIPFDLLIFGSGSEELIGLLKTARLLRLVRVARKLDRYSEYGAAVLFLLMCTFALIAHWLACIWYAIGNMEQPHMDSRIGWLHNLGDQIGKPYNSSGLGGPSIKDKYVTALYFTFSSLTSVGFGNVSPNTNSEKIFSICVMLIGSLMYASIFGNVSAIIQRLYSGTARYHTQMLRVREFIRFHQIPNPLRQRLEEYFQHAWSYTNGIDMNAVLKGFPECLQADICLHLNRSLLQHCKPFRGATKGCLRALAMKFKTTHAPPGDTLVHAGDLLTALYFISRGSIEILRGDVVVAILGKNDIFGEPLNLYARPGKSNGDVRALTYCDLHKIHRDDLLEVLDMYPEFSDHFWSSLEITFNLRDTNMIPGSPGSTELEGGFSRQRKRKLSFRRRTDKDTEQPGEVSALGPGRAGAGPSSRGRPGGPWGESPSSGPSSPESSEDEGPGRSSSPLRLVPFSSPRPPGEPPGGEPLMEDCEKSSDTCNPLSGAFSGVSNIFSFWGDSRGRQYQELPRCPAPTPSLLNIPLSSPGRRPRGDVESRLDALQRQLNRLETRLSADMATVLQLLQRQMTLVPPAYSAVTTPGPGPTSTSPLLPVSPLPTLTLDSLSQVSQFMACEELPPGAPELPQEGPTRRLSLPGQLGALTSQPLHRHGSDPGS

For COc1ccc(NC(=O)N2CCCCN3[C@H](CN(C)C)[C@H](c4ccc(C#Cc5ccccc5)cc4)[C@@H]3C2)cc1 [BRD7929], the “Plasma Cmax/D” value (Pharmacokinetics in mice; formulation A (75% PEG300, 25% D5W), na = not detected) was 40.6 ± 10.4 ng/mL, the “Mouse B/P (time)” value (Pharmacokinetics in mice; formulation A, 8h) was 4.4 (8h) and the “Brain AUClast/D” value (Pharmacokinetics in mice; [9]) was 807 ng·h/mL. For the same compound, the “Brain Cmax/D” value (Pharmacokinetics in mice; [9]) was 179 ± 60.7 ng/mL, the “Plasma AUClast/D” value (Pharmacokinetics in mice; [9]) was 220.9 ng·h/mL and the IC50 (hERG) was 0.54 µM. The “TgL497I EC50/ Parental EC50 (FR)” value (TgRH-PheRS[L497I]-FLuc) was 78, the SI (HepG2 cells; HepG2 CC50 / EC50 TgME49) was 147 and the CC50 (HepG2 cells; read-out: HepG2 CC50, Table 2) was 6.07 µM. For the same compound, the “Plasma protein binding % (CD-1 mouse)” value (Plasma protein binding [1]) was 99.6%, the “inhibition of outgrowth from intact cysts” value (TgME49-EW intact cysts; 3X EC90, 24 h treatment followed by washing and plating without compound) was “up to 50%” and the “Brain Homogenate binding %(CD-1 mouse)” value (Brain homogenate binding) was 99.98%. For the same compound, the EC90 (TgME49-Fluc [2]; read-out: Tg EC90, Table 3) was 0.134 ± 0.085 µM, the EC50 (TgME49-Fluc [2]; ME49 expressing firefly luciferase, Table 2) was 0.041 µM and the EC90 (TgME49-Fluc [2]; read-out: TgME49 EC90, ME49 expressing firefly luciferase, Table 2) was 0.139 µM. For the same compound, the “Eh (hepatic extraction)” value ([3]; calculated with mouse liver blood flow of 90ml/min/kg, second value of cell) was 0.40, the Microsomal stability mouse ([3]; mouse liver microsomes, first value of cell) was 15.41 µL/min/mg and the “Plasma protein binding % (human)” value (Plasma protein binding [4]) was 99.56%. For the same compound, the “MDCK-MDR1 Permeability A-B Papp” value (MDCK-MDR1) was 0.28 10^−6cm/s, the “MDCK-MDR1 Permeability B-A Papp” value (MDCK-MDR1) was 9.62 10^−6cm/s and the SSII (THP-1 cells; THP-1 CC50 / EC50 TgME49) was 24. For the same compound, the CC50 (THP-1 cells; read-out: THP-1 CC50, Table 2) was 1.01 µM, the weight loss (TgME49-FLuc tachyzoites [5]; Experiment 1, 10 mg/kg QD) was “little weight loss” and the Survivors (TgME49-FLuc tachyzoites [5]; Experiment 1, 10 mg/kg QD p.o. 4-10 DPI) was 8. For the same compound, the Culture positive (TgME49-FLuc tachyzoites [5]; Experiment 1, 10 mg/kg QD, outgrowth in HFF culture) was 1, the Plaque positive (TgME49-FLuc tachyzoites [5]; Experiment 1, 10 mg/kg QD, plaquing assay after 14 days) was 1 and the “EC50 of recovered parasites” value (TgME49-FLuc tachyzoites [5]; Experiment 1, 10 mg/kg QD, EC50 determination using TgME49 expressing firefly luciferase) was “No change”. For the same compound, the “mice harboring chronic infection (of 8)” value (TgME49-FLuc tachyzoites [5]; Experiment 1, 10 mg/kg QD, brain homogenate outgrowth) was 1 and the “fold elevation of bradyzoite EC50 compared to tachyzoite conditions” value ([6]; in vitro differentiated bradyzoites vs tachyzoites) was 3 to 5 fold.

For Nc1ccc(S(=O)(=O)Nc2ncccn2)cc1 [Sulfadiazine], the “survival vs vehicle control” value (TgME49-FLuc tachyzoites [7]) was “survived significantly longer”, the weight loss (TgME49-FLuc tachyzoites [5]; [10]) was “little weight loss” and the Culture positive (TgME49-FLuc tachyzoites [5]; [10]) was 6. For the same compound, the Plaque positive (TgME49-FLuc tachyzoites [5]; [10]) was 7, the Survivors (TgME49-FLuc tachyzoites [5]; [10]) was 8 and the “mice harboring chronic infection (of 8)” value (TgME49-FLuc tachyzoites [5]; Experiment 1, sulfadiazine in drinking water) was 7.

In the case of O=C1C(O)=C([C@H]2CC[C@H](c3ccc(Cl)cc3)CC2)C(=O)c2ccccc21 [Atovaquone], the “potency after 4 h treatment vs continuous treatment (in words)” value (TgME49-Fluc [8]) is reported as “only effective when used for 72 h treatment”, the “activity on intact cysts (in words)” value (TgME49-EW intact cysts; 3X EC90, 24 h treatment) is reported as “among the most effective compounds in this assay” and the EC50 (TgME49-Fluc [2]; Toxoplasma gondii) is reported as 0.071 µM. The EC90 (TgME49-Fluc [2]; [11]) was 0.163 µM, the “inhibition of outgrowth of liberated bradyzoites (in words)” value (TgME49-EW bradyzoites) was “only active when used continuously” and the EC50 ([6]; pH 8.2, read-out: Tg68 EC50 (Alkaline)) was 1.59 µM. It also gave an EC50 ([6]; read-out: Tg68 EC50 (Glutamine)) of 0.052 µM.

In the case of CCc1nc(N)nc(N)c1-c1ccc(Cl)cc1 [Pyrimethamine], the “potency after 4 h treatment vs continuous treatment (in words)” value (TgME49-Fluc [8]) is reported as “only effective when used for 72 h treatment”, the EC50 (TgME49-Fluc [2]; Toxoplasma gondii) is reported as 0.33 µM and the EC90 (TgME49-Fluc [2]; [11]) is reported as 0.551 µM. The “inhibition of outgrowth of liberated bradyzoites (in words)” value (TgME49-EW bradyzoites) was “only active when used continuously”.
